In the array DNA melting data of Ke et al. (doi:10.1101/2024.01.08.574731) one finds folding enthalpy and Tm data, which are given here for 37 sequences.

Series [1] can be described thus: folding enthalpy; higher = less favourable; fluorescence melt of hairpins on a sequencing array, two-state fit. To be noted: sodium 0.088 M. The method, boiled down:
(§1)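 Cy3 fluorescence of library hairpins on a sequenced MiSeq flow cell, with annealed Cy3 and quencher oligos, was imaged in 50 mM Na-HEPES pH 8.0, 25 mM NaCl in 2.5 °C steps up to 60 °C. Signals were normalised to pre-quench Cy3 and to control variants. Melting temperature and folding enthalpy came from bootstrapped two-state fits, inverse-variance combined over four replicates. Fitted temperatures were raised by 9.35 °C to match UV melts.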

A short description of series [2]: melting temperature; fluorescence melt of hairpins on a sequencing array, two-state fit, raised by 9.35 °C to match UV melts. The following applies: sodium 0.088 M. The essentials:
as §1

In the case of GCGGCTCCCGC ((((...)))), in series [1], the folding enthalpy is -23.7 kcal/mol. Moreover, the Tm in series [2] turned out to be 56.9 °C.

As to GTCTGAGGAAACTTAGAC ((((.((....)).)))), in series [1], the folding enthalpy is -30.7 kcal/mol. In addition, the Tm in series [2] is 39.9 °C.

As for GTGAGTGGAAACACTCGC (.(((((....))))).), in series [1], the folding enthalpy was -33.1 kcal/mol. The Tm in series [2] was 54.9 °C.

Take GATCGCCCTCGCGATC ((((((....)))))): the folding enthalpy in series [1] was -27.9 kcal/mol. Further, the Tm in series [2] was 67.5 °C.

GATCGCAGACGCGATC ((((((....)))))): in series [1], the folding enthalpy was -30.9 kcal/mol. Also, in series [2], the Tm amounted to 67.8 °C.

Consider GATCGACGATCGATC ((((((...)))))), for which the folding enthalpy in series [1] was -20.6 kcal/mol. For the same sequence, in series [2], the Tm was found to be 49.2 °C.

With GATCACGTCGGTGATC ((((((....)))))), in series [1], the folding enthalpy is -36.5 kcal/mol. Also, in series [2], the Tm turned out to be 59.7 °C.

As to GCAAGGCGAAAGCCAAGC ((..(((....)))..)), the folding enthalpy in series [1] is -13.8 kcal/mol. In addition, the Tm in series [2] worked out at 50.1 °C.

On to GATCAAGGTTTGATC ((((((...)))))), for which, in series [1], the folding enthalpy was -28.5 kcal/mol. Moreover, the Tm in series [2] was 42.4 °C.

For the sequence GTTCTAGGAAACTGGAAC ((((.((....)).)))), the folding enthalpy in series [1] is -28.7 kcal/mol. For the same sequence, the Tm in series [2] amounted to 42.2 °C.

As for GGTGGGGGAAACTCCGCC ((.((.(....).)).)), the folding enthalpy in series [1] is -26.4 kcal/mol. For the same sequence, the Tm in series [2] was determined as 49.6 °C.

In the case of GATCGATTATTCGATC ((((((....)))))), the folding enthalpy in series [1] is -42.7 kcal/mol. Besides, the Tm in series [2] stood at 54.2 °C.

On to GCACACCGAAAGGTTTGC (((.(((....))).))), for which, in series [1], the folding enthalpy is -40.7 kcal/mol. Further, the Tm in series [2] was 52.3 °C.

For the sequence GATCGATAATCGATC ((((((...)))))), in series [1], the folding enthalpy is -37.7 kcal/mol. In series [2], the Tm stood at 49.5 °C.

Regarding GATCTGGCCACAGATC ((((((....)))))), the folding enthalpy in series [1] was -39.6 kcal/mol. Also, the Tm in series [2] is 59.8 °C.

As to GGGTACGAAAGTAGTCCC ((((((....)))..))), the folding enthalpy in series [1] was -20.8 kcal/mol. Also, the Tm in series [2] turned out to be 36.4 °C.

With GAAGTACGAAAGTATTTC (((.(((....))).))), the folding enthalpy in series [1] is -28.9 kcal/mol. Further, the Tm in series [2] was found to be 40.5 °C.

GCTTGTTCGAAAGAAAGC (((..(((....)))))): the folding enthalpy in series [1] was -16.2 kcal/mol. Also, the Tm in series [2] was found to be 26.5 °C.

With GTGTCGGGAAACTGGCAC (((.(.(....).).))), the folding enthalpy in series [1] was -29.2 kcal/mol. Also, the Tm in series [2] came out at 45.9 °C.

Take GAATGGCGAAAGCCGTTC (((.(((....))).))): the folding enthalpy in series [1] is -22.4 kcal/mol. Moreover, the Tm in series [2] is 58.1 °C.

Turning to GGAGGTGGAAACATCTCC ((((.((....)).)))), in series [1], the folding enthalpy is -44.1 kcal/mol. Besides, the Tm in series [2] was 49.1 °C.

As to ATTGGGAAACCAAT (((((....))))), in series [1], the folding enthalpy is -16.9 kcal/mol. In addition, the Tm in series [2] is 40.3 °C.

For GCAGTGCGAAAGCGATGC (((..((....))..))), the folding enthalpy in series [1] was -30.6 kcal/mol. The Tm in series [2] was found to be 62.4 °C.

On to GCATCGAAAGATGC (((((....))))), for which the folding enthalpy in series [1] is -31.8 kcal/mol. For the same sequence, the Tm in series [2] came out at 69.2 °C.

In the case of GATCTCTAGGAGATC ((((((...)))))), in series [1], the folding enthalpy is -39.1 kcal/mol. The Tm in series [2] is 52.9 °C.

On to GCAAAAGGAAACTTTTGC (((((((....))))))), for which the folding enthalpy in series [1] was -45 kcal/mol. Moreover, the Tm in series [2] came to 56.5 °C.

For GCGTGTGGAAACATACGC ((((.((....)).)))), the folding enthalpy in series [1] is -39 kcal/mol. In series [2], the Tm turned out to be 58.8 °C.

Consider GCTAAGCGAAAGCGAAGC (((..((....))..))), for which the folding enthalpy in series [1] is -26.7 kcal/mol. The Tm in series [2] was found to be 63 °C.

For the sequence GATCTATCGGTAGATC ((((((....)))))), the folding enthalpy in series [1] is -24.7 kcal/mol. Besides, in series [2], the Tm turned out to be 39.1 °C.

For the sequence GATCAAGAGGTTGATC ((((((....)))))), the folding enthalpy in series [1] was -24.2 kcal/mol. The Tm in series [2] is 37.9 °C.

Take GCGAAGCGAAAGCCTGGC ((.(.((....)).).)): in series [1], the folding enthalpy is -5.56 kcal/mol. Further, the Tm in series [2] amounted to 34.1 °C.

For the sequence GATCTGGGAAACTGGATC ((((..(....)..)))), the folding enthalpy in series [1] is -26.2 kcal/mol. The Tm in series [2] is 35.2 °C.

For the sequence GGGTCTTCGAAAGAACCC (((..(((....)))))), the folding enthalpy in series [1] was -29.2 kcal/mol. Moreover, the Tm in series [2] worked out at 40.6 °C.

For GCAGACGAAAGTCGATGC ((((((....)))..))), in series [1], the folding enthalpy is -17.6 kcal/mol. Further, the Tm in series [2] is 45.4 °C.

As for GCGGATAACCGC ((((....)))), the folding enthalpy in series [1] is -19.6 kcal/mol. Besides, in series [2], the Tm is 53 °C.

On to GCCCAGCGAAAGCTATGC ((..(((....)))..)), for which the folding enthalpy in series [1] is -5.13 kcal/mol. In addition, the Tm in series [2] came to 25.6 °C.

Turning to GGTTTACGAAAGTACACC (((.(((....))).))), the folding enthalpy in series [1] was -28.3 kcal/mol. For the same sequence, in series [2], the Tm came out at 45.2 °C.
